Experimental data reported in ChEMBL document CHEMBL2406932, “Heteroaromatic and aniline derivatives of piperidines as potent ligands for vesicular acetylcholine transporter” (J Med Chem, 2013).

What was measured:
PC-12 [1] = assay: Selectivity ratio, ratio of Ki for sigma 2 receptor in rat liver homogenates to Ki for human VAChT expressed in rat PC12 cells; assay type: cell-based
PC-12 [2] = assay: Selectivity ratio, ratio of Ki for sigma 1 receptor in guinea pig brain homogenates to Ki for human VAChT expressed in rat PC12 cells; assay type: cell-based
[3] = target: T1, Vesicular acetylcholine transporter (Homo sapiens, UniProt Q16572); assay: Displacement of (-)-[3H]vesamicol from human VAChT expressed in rat PC12 cell membrane after 20 hrs; assay type: cell membranes, PC-12
T1 sequence (Q16572 whole entry): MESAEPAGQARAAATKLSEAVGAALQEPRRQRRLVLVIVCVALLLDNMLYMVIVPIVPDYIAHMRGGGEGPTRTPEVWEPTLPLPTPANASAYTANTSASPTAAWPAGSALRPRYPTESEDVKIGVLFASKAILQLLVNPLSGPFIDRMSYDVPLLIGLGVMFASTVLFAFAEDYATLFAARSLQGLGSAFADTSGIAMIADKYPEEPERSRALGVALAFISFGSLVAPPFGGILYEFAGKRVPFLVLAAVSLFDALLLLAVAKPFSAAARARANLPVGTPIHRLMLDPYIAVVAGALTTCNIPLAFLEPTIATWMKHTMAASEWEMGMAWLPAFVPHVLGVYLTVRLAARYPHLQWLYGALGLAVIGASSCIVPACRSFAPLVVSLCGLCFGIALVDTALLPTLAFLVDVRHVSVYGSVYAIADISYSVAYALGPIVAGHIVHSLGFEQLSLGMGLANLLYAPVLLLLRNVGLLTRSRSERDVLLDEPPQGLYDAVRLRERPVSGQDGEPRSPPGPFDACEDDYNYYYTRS

[4] = Displacement of [3H]DTG from sigma 2 receptor in rat liver membrane homogenates after 120 mins by scintillation counting analysis; assay type: cell membranes
How it was run: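 Rat liver membrane homogenate (~300 µg protein) with ~5 nM [3H]DTG plus 1 µM (+)-pentazocine to block sigma-1 sites, 120 min at room temperature, pH 7.4 Tris buffer. Nonspecific binding taken with 10 µM haloperidol. Filtration and scintillation counting.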

[5] = target: Sigma non-opioid intracellular receptor 1 (Cavia porcellus, UniProt Q60492); assay: Displacement of (+)- [3H]pentazocine from sigma 1 receptor expressed in guinea pig brain membrane homogenates by scintillation counting analysis; assay type: cell membranes
[6] = tested as the 11C-labelled form

Chain of Sigma non-opioid intracellular receptor 1 (Q60492 whole entry): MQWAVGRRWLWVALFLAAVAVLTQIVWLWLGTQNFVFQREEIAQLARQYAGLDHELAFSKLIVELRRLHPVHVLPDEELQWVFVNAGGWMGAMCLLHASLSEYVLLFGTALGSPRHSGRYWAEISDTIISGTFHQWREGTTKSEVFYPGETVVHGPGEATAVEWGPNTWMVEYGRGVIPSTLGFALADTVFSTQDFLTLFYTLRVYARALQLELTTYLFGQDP

Compound	Ratio Ki (PC-12 [1]; [6])	Ratio Ki (PC-12 [2]; [6])	Ki [3] [nM]	Ratio Ki (PC-12 [1])	Ratio Ki (PC-12 [2])	Ki [4] [nM]	Ki [5] [nM]	Ki ([3]; pc-12) [nM]
CNc1ccc(C(=O)C2CCN([C@H]3Cc4ccccc4C[C@@H]3O)CC2)cc1	14700	1270						
O=C(c1cccs1)C1CCN([C@@H]2Cc3ccccc3C[C@H]2O)CC1 (racemic)			5					
O=C(c1ccccc1)C1CCN([C@@H]2Cc3ccccc3C[C@H]2O)CC1 (racemic)				74	51	320		
Nc1cccc2c1C[C@@H](N1CCC(C(=O)c3cccnc3)CC1)[C@H](O)C2 (racemic)			118	43	170	5080	20300	
O=C(c1cncc(F)c1)C1CCN([C@@H]2Cc3ccccc3C[C@H]2O)CC1 (racemic)				170	70	1690	709	
Cn1ccc(C(=O)C2CCN([C@@H]3Cc4ccccc4C[C@H]3O)CC2)cc1=O (racemic)				32	51	2120	3350	
Cn1c(C(=O)C2CCN([C@@H]3Cc4ccccc4C[C@H]3O)CC2)cccc1=O (racemic)				18	12	3340	2160	
O=C(c1ccc(F)nc1)C1CCN([C@@H]2Cc3ccccc3C[C@H]2O)CC1 (racemic)				67	26	1750	682	
O=C(c1cccnc1F)C1CCN([C@@H]2Cc3ccccc3C[C@H]2O)CC1 (racemic)				280		3530	1300	
CN(C)c1ccc(C(=O)C2CCN([C@@H]3Cc4ccccc4C[C@H]3O)CC2)cc1 (racemic)				4400	44	4080	40.9	
CNc1ccc(C(=O)C2CCN([C@@H]3Cc4ccccc4C[C@H]3O)CC2)cc1 (racemic)				2000	100	6180	305	
O=C(c1ccc(OCCF)nc1)C1CCN([C@@H]2Cc3ccccc3C[C@H]2O)CC1 (racemic)				49	56	1860	2120	
O=C(c1ncccc1OCCF)C1CCN([C@@H]2Cc3ccccc3C[C@H]2O)CC1 (racemic)				4	260	303	20000	
Cn1cccc1C(=O)C1CCN([C@@H]2Cc3c(N)cccc3C[C@H]2O)CC1 (racemic)				180	200	6990	7660	
Cc1ccc(C(=O)C2CCN([C@@H]3Cc4c(N)cccc4C[C@H]3O)CC2)cn1 (racemic)			48			27500		
COc1ccc(C(=O)C2CCN([C@@H]3Cc4c(N)cccc4C[C@H]3O)CC2)cn1 (racemic)			23.3	220	120	10800	5680	
Cn1cccc1C(=O)C1CCN([C@@H]2Cc3cccc(N)c3C[C@H]2O)CC1 (racemic)				4.9	4	11400	9240	
Cn1cccc1C(=O)C1CCN([C@@H]2Cc3ccccc3C[C@H]2O)CC1 (racemic)				140	71	2550	1300	
Cn1ccc(C(=O)C2CCN([C@@H]3Cc4ccccc4C[C@H]3O)CC2)c1 (racemic)						7710	3040	
O=C(c1cccnc1)C1CCN([C@@H]2Cc3ccccc3C[C@H]2O)CC1 (racemic)				130	540	3030	12900	
Cc1ccc(C(=O)C2CCN([C@@H]3Cc4ccccc4C[C@H]3O)CC2)cn1 (racemic)						3770	2120	
COc1ccc(C(=O)C2CCN([C@@H]3Cc4ccccc4C[C@H]3O)CC2)cn1 (racemic)			8.36			2570	986	
COc1cccnc1C(=O)C1CCN([C@@H]2Cc3ccccc3C[C@H]2O)CC1 (racemic)				13	170	1560	21000	
Nc1ccc(C(=O)C2CCN([C@@H]3Cc4ccccc4C[C@H]3O)CC2)cc1 (racemic)								1.68
O=C(c1ccc(F)cc1)C1CCN([C@@H]2Cc3ccccc3C[C@H]2O)CC1 (relative stereo)						251		
CNc1ccc(C(=O)C2CCN(C3Cc4ccccc4CC3O)CC2)cc1 (single isomer, unassigned; (+))			19	408	61.5	7760	1170	
